Results from different studies.
pIC50: −log10 of the molar value.
Observed: cell growth or viability

SMILES	cell line	method	time	setting	measurement	value
Cc1ccc(NNc2nc3ccc(Br)cc3c(=O)n2-c2ccccc2)cc1	NIH3T3	MTT	48 h		pIC50	4.83
Nc1cc2cccnc2c2ncccc12	HFF-1	MTT	48 h	dark	pIC50	4.89
COc1cc(C(=O)c2nc(-c3ccc4cc[nH]c4c3)c[nH]2)cc(OC)c1OC	PC-3	MTS	72 h		pIC50	7.69
Cc1c(C)c2c(c(C)c1O)CCC(C)(COc1ccc(CC3SC(=O)NC3=O)cc1)O2 (stereo not drawn)	NIH3T3		96 h		pIC50	4.43
COc1cccc2c1C(=O)c1c(O)c3c(c(O)c1C2=O)C[C@@](O)(C(=O)CO)C[C@@H]3O[C@H]1C[C@H](N)[C@H](O)[C@H](C)O1	HUVEC	MTT	24 h		pIC50	4.51
CC(=O)Nc1ccc(O)cc1	NIH3T3		96 h		pIC50	4.18
C=CCn1c(=O)c2cnc(Nc3ccc(N4CCN(C)CC4)cc3)nc2n1-c1ccc2c(n1)[C@@](O)(CC)CC2	NCI-H1048	ATP luminescence	72 h		pIC50	6.51
CS(=O)(=O)CCNCc1ccc(-c2ccc3ncnc(Nc4ccc(OCc5cccc(F)c5)c(Cl)c4)c3c2)o1	NCI-H2170	ATP luminescence			pIC50	6.91
O[C@@H]1[C@@H](O)[C@H](Nc2cc3cccnc3c3ncccc23)OC[C@H]1O	HFF-1	MTT	48 h	dark	pIC50	4.37
NNc1nc2ccc(Br)cc2c(=O)n1-c1ccccc1	NIH3T3	MTT	48 h		pIC50	3.99
COc1ccccc1/C=N/N=C1\C(=O)Nc2ccccc21	HUVEC	MTT	48 h		IC50	112 µg/mL
NNc1nc2c(Cl)cc(Cl)cc2c(=O)n1-c1ccc(F)cc1	NIH3T3	MTT	48 h		pIC50	4.13
O=C1Nc2ccccc2/C1=N/N=C/c1cccc([N+](=O)[O-])c1	HUVEC	MTT	48 h		IC50	119 µg/mL
NNc1nc2ccc(Br)cc2c(=O)n1-c1ccc(Cl)cc1	NIH3T3	MTT	48 h		pIC50	4.71
COc1c(Cl)cccc1Nc1c(-c2ccncc2OC[C@@H]2COCCO2)[nH]c2c1C(=O)NCC2	NCI-H2170	ATP luminescence			pIC50	7.61
